This is a sample that favours compounds with a hit; in the whole collection about 3.4% have one here.
MEKK2wt PB1 HTS – raises or lowers MEK5 binding to wildtype human MEKK2 PB1 domain. 1.1% of 290,000 active. AID 1531. binding response (% of control), % at 10 µM. bead flow cytometry, Alexa488-MEK5 binding to MEKK2 WT; actives lie on both sides; in the data active = binding response below about 67% or above about 130%
MEKK3 PB1 HTS – modulators (inhibitors or enhancers) of MEK5 binding to human MEKK3 PB1 domain; Q99759; bead-based flow cytometry, Alexa488-MEK5 binding to MEKK3; actives lie on both sides; 0 = blocked by unlabeled MEK5, 100 = vehicle; binding response (% of control), % at 10 µM; 1.4% of 290,000 active; AID 1529;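 active = binding response more than 3 SD above or below the average of its plate-row segment, actives on both sides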;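 note: Alexa488 bead fluorescence after subtracting the streptavidin-only scavenger bead signal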
Target sequence (Q99759 whole entry, looked up, the tested form may be a part): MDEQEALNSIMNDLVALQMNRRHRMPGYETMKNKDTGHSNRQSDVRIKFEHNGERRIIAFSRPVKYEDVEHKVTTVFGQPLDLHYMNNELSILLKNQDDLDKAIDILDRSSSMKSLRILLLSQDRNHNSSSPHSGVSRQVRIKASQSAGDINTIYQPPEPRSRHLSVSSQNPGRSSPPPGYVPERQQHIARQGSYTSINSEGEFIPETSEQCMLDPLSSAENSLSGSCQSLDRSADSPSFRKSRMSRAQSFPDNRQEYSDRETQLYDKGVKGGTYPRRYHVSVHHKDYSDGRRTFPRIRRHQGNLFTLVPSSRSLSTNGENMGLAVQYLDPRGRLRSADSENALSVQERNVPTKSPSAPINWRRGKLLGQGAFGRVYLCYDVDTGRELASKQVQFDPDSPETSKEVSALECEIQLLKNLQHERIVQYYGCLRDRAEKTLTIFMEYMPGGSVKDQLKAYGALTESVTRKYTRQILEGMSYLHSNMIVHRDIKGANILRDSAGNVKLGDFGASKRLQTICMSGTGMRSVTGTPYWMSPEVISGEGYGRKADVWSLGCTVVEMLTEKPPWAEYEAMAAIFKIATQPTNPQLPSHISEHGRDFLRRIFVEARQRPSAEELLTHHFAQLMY
MEKK2mut PB1 HTS – signal of MEK5 binding to mutant human MEKK2 PB1 domain; bead flow cytometry, Alexa488-MEK5 binding to MEKK2 mutant; 0.35% of 290,000 active; percent response, % at 10 µM; in the data active = percent response above about 24%, passing the limit was not always enough
IMP-1 inh-1 – blocks Pseudomonas aeruginosa IMP-1 metallo-beta-lactamase. purified IMP-1, nitrocefin hydrolysis, epi-absorbance fluorescence. 0.45% of 290,000 active. inhibition, % at 5.6 µM;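 active = inhibition above the mean plus 3 SD of all compounds in the same screening run, cut at about 4.5% in these data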;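 note: 0% = IMP-1 with DMSO and 100% = DMSO wells lacking enzyme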
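System: purified IMP-1; amount: IMP-1 0.2 nM before substrate addition; compound: single dose, 5.6 µM; times: 25 °C, 15 min preincubation, 25 min reaction; signal: Epi-absorbance via hydrolysed-nitrocefin quenching of white-plate fluorescence, 480/530 nm, EDTA stop; benchmarks: DMSO with and without IMP-1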
VIM-2 inh – blocks Pseudomonas aeruginosa VIM-2 metallo-beta-lactamase; purified VIM-2, nitrocefin hydrolysis, epi-absorbance fluorescence; inhibition, % at 5.6 µM; 0.89% of 290,000 active; AID 1527;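 active = inhibition above the mean of all tested compounds plus 3 SD, cutoff set per screening run, cut at about 7.5% in these data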;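 note: red hydrolysis product quenches plate fluorescence so inhibitors raise well fluorescence; 0% = enzyme with DMSO and 100% = DMSO without enzyme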
IMP-1 inh-2 – selectivity counter-screen for VIM-2 inhibitors: IMP-1 metallo-beta-lactamase inhibitors; shares compounds with VIM-2 inh; purified IMP-1, nitrocefin hydrolysis, epi-absorbance fluorescence; inhibition, % at 5.6 µM; 1,300 tested, under 10 active; call rule not given here;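 note: 0% = enzyme with vehicle and 100% = vehicle without enzyme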
VIM-2 FRET inh – VIM-2 FRET inhibition, artifact counter-screen; AID 1857; 23% of 1,300 active; inhibition, % at 5.6 µM; shares compounds with VIM-2 inh; purified VIM-2, CCF2 FRET substrate hydrolysis;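 active = inhibition above the mean of all tested compounds plus 3 SD, cut at about 19% in these data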;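 note: 0% = VIM-2 plus DMSO and 100% = no enzyme wells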
TEM-1 counter – selectivity counter-screen for VIM-2 inhibitors: E. coli TEM-1 inhibitors. Purified TEM-1, nitrocefin hydrolysis, epi-absorbance fluorescence. shares compounds with VIM-2 inh. 3% of 1,300 active. AID 1866. inhibition, % at 5.6 µM;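 active = inhibition above that campaign's mean inhibition plus 3 SD, cut at about 0.46% in these data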;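 note: 0% = TEM-1 with DMSO and 100% = TEM-1 with 100 µM potassium clavulanate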
VIM-2 inh conf – confirmation of P. aeruginosa VIM-2 metallo-beta-lactamase inhibitors; shares compounds with VIM-2 inh; purified VIM-2, nitrocefin hydrolysis, epi-absorbance; inhibition, % at 5.6 µM; 96% of 1,300 active;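 active = inhibition of the VIM-2 beta-lactamase enzyme above about 11% from the earlier first-round screen, limit read from the data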;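 note: 0% = VIM-2 with DMSO and 100% = buffer wells without enzyme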
MEKK2wt confirm – raises or lowers MEK5 binding to wildtype human MEKK2, retest; bead flow cytometry, Alexa488-MEK5 binding to MEKK2 WT; actives lie on both sides; shares compounds with MEKK3 PB1 HTS; binding response (% of control), % at 10 µM; 2.4% of 5,900 active; in the data active = binding response below about 16% or above about 210%; inactive = in between
MEKK2mut-MEK5 – signal of MEK5 binding to mutant human MEKK2, retest; shares compounds with MEKK3 PB1 HTS; bead flow cytometry, Alexa488-MEK5 binding to MEKK2 mutant; percent response, % at 10 µM; 2% of 5,900 active; AID 1893; in the data active = percent response mostly above about 71%, no sharp cut-off; inactive = mostly below about 38%;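 note: higher means compound restores mutant binding toward wildtype level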
MEKK3-MEK5 inh – confirmation of inhibitors of MEK5 binding to human MEKK3; shares compounds with MEKK3 PB1 HTS; bead flow cytometry, Alexa488-MEK5 binding to MEKK3; hits give low values; binding response (% of control), % at 10 µM; 1.8% of 5,900 active;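 active = binding response below 72% of control, or above a set upper limit, though filed actives all read lower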;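 note: 100% = DMSO only wells and 0% = binding blocked by excess unlabeled MEK5; lower values mean stronger disruption of MEK5 binding to MEKK3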
The depositor's hits bear a star; nt = no result shown; ! = repeats disagree; [ ] = remark or other dose.

SMILES	MEKK2wt PB1 HTS	MEKK3 PB1 HTS	MEKK2mut PB1 HTS	IMP-1 inh-1	VIM-2 inh	MEKK2wt confirm	MEKK2mut-MEK5	MEKK3-MEK5 inh	others
Clc1ccc2nc(N3CCNCC3)nc(-c3ccccc3)c2c1	152*	103	32	2	12*	108	0	102	IMP-1 inh-2=-3;VIM-2 FRET inh=-3;TEM-1 counter=-6;VIM-2 inh conf=17*
COC(=O)CSc1nc(-c2ccccc2)cc(-c2ccco2)c1C#N	123	125*	5	-2	-2	106	4	106
CCOC(=O)C1=C(C)N=c2s/c(=C/c3ccc(OCC(=O)O)cc3)c(=O)n2C1c1cc(OC)c(OC)c(OC)c1 (stereo not drawn)	99	103	1	-1	1	nt	nt	nt
Cc1c(C(=O)OC(C)C)sc(N)c1C(=O)OC(C)C	104	131*	0	-3	-4	102	-2	102
COc1cc(C)ccc1S(=O)(=O)N1CCCCCC1	88	97	-10	-4	-3	nt	nt	nt
CS(=O)(=O)N1CCN(C(=O)COc2ccc3ccccc3c2)CC1	113	132*	29	-4	-5	100	-7	105
Cc1nn2c(NCCCN(C)C)c3c(nc2c1-c1ccccc1)CCC3	173*	107	34*	-3	14*	157	42	106	IMP-1 inh-2=-3;VIM-2 FRET inh=-5;TEM-1 counter=-7;VIM-2 inh conf=37*
O=C(CNC(=S)NC(=O)c1ccc(F)cc1)c1ccccc1	107	136*	2	-6	-1	103	-2	101
O=C1Nc2cc(C(=O)NCCCN3CCOCC3)ccc2S/C1=C/c1ccccc1F	115	105	3	-1	30*	nt	nt	nt	IMP-1 inh-2=-3;VIM-2 FRET inh=49*;TEM-1 counter=-6;VIM-2 inh conf=34*
CN1C(=O)/C(=C2\SC(N3CCCCCC3)=NC2=O)c2ccccc21	93	100	-4	-3	13*	nt	nt	nt	IMP-1 inh-2=-4;VIM-2 FRET inh=-7;TEM-1 counter=-9;VIM-2 inh conf=26*
COc1cc(OC)c(OC)cc1CN1CCN(S(=O)(=O)c2ccc(F)cc2)CC1	119	122*	7	-1	-3	102	5	103
CCNc1ccc(Br)cc(C(=O)/C=C/c2ccc3c(c2)OCO3)c1=O	79	95	-5	3	0	nt	nt	nt
COC(=O)c1c(NC(=O)c2cccnc2)sc(C(=O)N(C)C)c1C	109	162*	1	-3	0	107	3	106
CCCCNC(=O)c1ccc(C)c(NC(=O)C2=C(C)OCCS2)c1	106	107	3	-1	0	nt	nt	nt
Cc1ccc2nc(Cl)c3cc(C(=O)NCCCN4CCCC4)sc3c2c1	162*	109	3	-2	13*	174	46	114	IMP-1 inh-2=-2;VIM-2 FRET inh=7;TEM-1 counter=-6;VIM-2 inh conf=27*
COc1ccc(-n2nnnc2SCC(=O)Nc2cccc(O)c2)cc1	110	110	13	-1	0	nt	nt	nt
OC(COC(c1ccc(Cl)cc1)c1ccc(Cl)cc1)CN1CCN(c2ccccn2)CC1 (stereo not drawn)	120	107	9	-1	-3	nt	nt	nt
Cc1ccc(S(=O)(=O)N2CCOCC2)cc1NC(=O)CN(C)C1CCS(=O)(=O)C1 (stereo not drawn)	99	96	-1	-3	-2	nt	nt	nt
CCCCc1n[nH]c(=S)n1Cc1ccc(C)cc1	65	48*[inhibitor]	-17	-1	23*	104	2	106	IMP-1 inh-2=-2;VIM-2 FRET inh=37*;TEM-1 counter=-3;VIM-2 inh conf=26*
O=C(CSc1nc2ccccc2c(=O)n1-c1ccccc1)N1CCN(CCO)CC1	3.0*[inhibitor]	2.0*[inhibitor]	-21	-3	5	96	1	104
Cc1cc(Nc2ccccc2Br)n2nc(C)nc2n1	101	104	-3	-4	7	nt	nt	nt
O=C(O)c1cccc(N2C(=O)c3cccc4c(Cl)ccc(c34)C2=O)c1	104	98	4	-3	0	nt	nt	nt
Nc1nc(NCCCN2CCOCC2)nc(Nc2ccc(Cl)cc2)c1[N+](=O)[O-]	114	108	3	-3	7	nt	nt	nt
O=[N+]([O-])c1ccc(-c2ccc(/C=N/Nc3nc(N4CCCC4)nc(N4CCCC4)n3)o2)cc1	85	101	11	-1	-1	nt	nt	nt
Cc1cc(C)c2nc(C)cc(N/N=C/c3ccc(O)cc3)c2c1	237*	115	119*	-1	13*	244*	102*	111	IMP-1 inh-2=-3;VIM-2 FRET inh=-3;TEM-1 counter=-6;VIM-2 inh conf=19*
SMILES	MEKK2wt PB1 HTS	MEKK3 PB1 HTS	MEKK2mut PB1 HTS	IMP-1 inh-1	VIM-2 inh	MEKK2wt confirm	MEKK2mut-MEK5	MEKK3-MEK5 inh	others
C#CCOCCOCCOCCNc1nc(N2CCN(C(=O)[C@H](Cc3ccc(O)cc3)n3cc([C@@H](N)CC(C)C)nn3)CC2)nc(N2CCN(C(=O)[C@H](Cc3cc4ccccc4[nH]3)n3cc([C@@H](N)CC(C)C)nn3)CC2)n1	230*	114	99*	-4	-2	245*	93*	112
N#CC1=C(N)Oc2cc(O)c(Cl)cc2C1c1cccnc1 (stereo not drawn)	102	102	12	-3	0	nt	nt	nt
CCCCNc1cc(C(=O)O)cc(S(N)(=O)=O)c1Oc1ccccc1	16*[inhibitor]	87	-1	-2	-3	94	-6	99
CCOC(=O)c1c(C)cc(=O)oc1C	98	98	3	-1	-1	nt	nt	nt
Cc1nc(-c2ccccn2)nc(SCC(=O)c2ccccc2)c1Cl	110	122	20	-2	54*	nt	nt	nt	IMP-1 inh-2=-4;VIM-2 FRET inh=-25;TEM-1 counter=-6;VIM-2 inh conf=72*
Cc1cc(=O)n2c3ccccc3n(CC(O)CN3CCN(CCO)CC3)c2c1C#N (stereo not drawn)	99	101	2	-3	22*	nt	nt	nt	IMP-1 inh-2=-5;VIM-2 FRET inh=0;TEM-1 counter=-10;VIM-2 inh conf=38*
O=C(c1cccc(S(=O)(=O)NCc2ccccc2)c1)N1CCN(c2cccc(C(F)(F)F)c2)CC1	111	108	10	-4	-3	nt	nt	nt
Cc1ccc(NC(=O)COC(=O)Cc2cccs2)c(Br)c1	105	104	5	-1	0	nt	nt	nt
Cc1ccccc1NC1=NC(=S)N(CC(N)=O)C12CCOC(C)(C)C2 (stereo not drawn)	48	47*[inhibitor]	-8	-1	1	99	1	104

Bioassay records: PubChem, several laboratories
